Legend:
CYP2D6 = CYP2D6 (Homo sapiens, UniProt P10635); assay: (§1) Inhibition of CYP2D6 in human liver microsomes assessed as bufuralol hydroxylation to 4'-hydroxybufuralol at 1 uM after 10 mins in presence of NADPH; type: ADME; conditions: liver microsomes, probe bufuralol
[1] = (§2) Half life in mouse liver microsomes at 1 uM by LC-MS/MS analysis in presence of NADPH; type: ADME; conditions: liver microsomes
Method in brief: (§3)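 Microsomal stability was measured in human, rat and mouse liver microsomes, with sunitinib run in parallel as the reference compound.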

CYP3A4 = CYP3A4 (Homo sapiens, UniProt P08684); assay: (§4) Inhibition of CYP3A4 in human liver microsomes assessed as midazolam hydroxylation to 1'-hydroxymidazolam at 1 uM after 10 mins in presence of NADPH; type: ADME; conditions: liver microsomes, probe midazolam
[2] = (§5) Half life in human liver microsomes at 1 uM by LC-MS/MS analysis in presence of NADPH; type: ADME; conditions: liver microsomes; method in brief: as §3
CYP2C9 = CYP2C9 (Homo sapiens, UniProt P11712); assay: (§6) Inhibition of CYP2C9 in human liver microsomes assessed as tolbutamide hydroxylation to hydroxytolbutamide at 1 uM after 10 mins in presence of NADPH; type: ADME; conditions: liver microsomes, probe tolbutamide
[3] = (§7) Half life in rat liver microsomes at 1 uM by LC-MS/MS analysis in presence of NADPH; type: ADME; conditions: liver microsomes; method in brief: as §3
CYP1A2 = biological target: T1, CYP1A2 (Homo sapiens, UniProt P05177); assay: (§8) Inhibition of CYP1A2 in human liver microsomes assessed as phenacetin […] to acetaminophen at 1 uM after 10 mins in presence of NADPH; type: ADME; conditions: liver microsomes, probe phenacetin
T1 sequence (P05177 whole entry): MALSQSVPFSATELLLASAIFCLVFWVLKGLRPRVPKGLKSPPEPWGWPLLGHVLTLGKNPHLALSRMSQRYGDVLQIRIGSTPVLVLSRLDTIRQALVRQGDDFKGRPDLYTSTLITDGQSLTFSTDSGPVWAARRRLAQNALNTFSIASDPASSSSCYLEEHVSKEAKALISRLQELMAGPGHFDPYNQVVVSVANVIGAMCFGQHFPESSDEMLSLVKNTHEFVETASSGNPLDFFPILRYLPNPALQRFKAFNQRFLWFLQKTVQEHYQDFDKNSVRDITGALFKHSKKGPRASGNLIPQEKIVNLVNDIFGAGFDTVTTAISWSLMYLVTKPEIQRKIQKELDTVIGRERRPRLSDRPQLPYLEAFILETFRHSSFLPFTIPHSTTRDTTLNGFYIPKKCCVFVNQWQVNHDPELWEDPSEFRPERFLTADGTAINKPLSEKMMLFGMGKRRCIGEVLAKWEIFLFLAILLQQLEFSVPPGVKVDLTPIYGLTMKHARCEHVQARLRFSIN

Trypanosoma cruzi = assay: Antitrypanosomal activity against trypomastigotes of Trypanosoma cruzi CA-I/72 infected in mouse C2C12 cells after 72 hrs; type: functional, organism-based; conditions: CA-I/72, C2C12, 72 h
Method in brief: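 EC50 derived from dose–response curves against T. cruzi in infected mouse C2C12 myoblasts.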

Cytochrome P450 2D6 = Cytochrome P450 2D6 (Homo sapiens, UniProt P10635); assay: as §1; type: ADME; conditions: microsomes, 10 min, 1 µM
Cytochrome P450 3A4 = Cytochrome P450 3A4 (Homo sapiens, UniProt P08684); assay: as §4; type: ADME; conditions: microsomes, 10 min, 1 µM
Liver microsome [4] = assay: as §5; type: ADME; conditions: microsomes, 1 µM; method in brief: as §3
Cytochrome P450 2C9 = Cytochrome P450 2C9 (Homo sapiens, UniProt P11712); assay: as §6; type: ADME; conditions: microsomes, 10 min, 1 µM
Liver microsome [5] = assay: as §7; type: ADME; conditions: microsomes, 1 µM; method in brief: as §3
Cytochrome P450 1A2 = biological target: T2, Cytochrome P450 1A2 (Homo sapiens, UniProt P05177); assay: as §8; type: ADME; conditions: microsomes, 10 min, 1 µM
T2 sequence (P05177 whole entry): T1 sequence (P05177 whole entry)

Liver = assay: as §2; type: ADME; conditions: microsomes, 1 µM; method in brief: as §3

CYP2D6, sequence (P10635 whole entry): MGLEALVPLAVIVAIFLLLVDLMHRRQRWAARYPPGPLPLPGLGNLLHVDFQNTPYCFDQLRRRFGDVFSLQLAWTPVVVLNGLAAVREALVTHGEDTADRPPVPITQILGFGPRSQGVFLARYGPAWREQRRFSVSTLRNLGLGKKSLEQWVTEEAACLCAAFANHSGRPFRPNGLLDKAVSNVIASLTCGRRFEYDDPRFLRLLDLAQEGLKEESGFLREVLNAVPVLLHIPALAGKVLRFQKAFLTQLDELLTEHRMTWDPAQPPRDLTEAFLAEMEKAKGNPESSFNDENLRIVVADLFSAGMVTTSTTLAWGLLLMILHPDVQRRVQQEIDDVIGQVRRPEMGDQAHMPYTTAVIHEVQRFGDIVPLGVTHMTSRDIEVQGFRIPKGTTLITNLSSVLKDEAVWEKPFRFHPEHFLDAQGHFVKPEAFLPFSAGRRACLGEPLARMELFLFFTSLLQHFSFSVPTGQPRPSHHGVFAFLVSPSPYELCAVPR
CYP3A4, sequence (P08684 whole entry): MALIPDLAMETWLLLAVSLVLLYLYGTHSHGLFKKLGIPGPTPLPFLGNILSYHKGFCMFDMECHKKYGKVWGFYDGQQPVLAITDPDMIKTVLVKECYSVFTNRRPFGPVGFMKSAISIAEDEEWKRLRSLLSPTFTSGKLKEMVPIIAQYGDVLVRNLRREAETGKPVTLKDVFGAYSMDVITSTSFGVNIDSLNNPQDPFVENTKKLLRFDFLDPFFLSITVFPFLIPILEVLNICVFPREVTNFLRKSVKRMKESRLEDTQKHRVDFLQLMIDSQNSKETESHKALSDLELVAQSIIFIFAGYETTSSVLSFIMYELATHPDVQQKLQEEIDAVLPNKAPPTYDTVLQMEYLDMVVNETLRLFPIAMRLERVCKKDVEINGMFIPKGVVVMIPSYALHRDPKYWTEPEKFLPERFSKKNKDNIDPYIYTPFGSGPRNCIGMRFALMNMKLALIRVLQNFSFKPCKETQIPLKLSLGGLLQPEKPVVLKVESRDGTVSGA
CYP2C9, sequence (P11712 whole entry): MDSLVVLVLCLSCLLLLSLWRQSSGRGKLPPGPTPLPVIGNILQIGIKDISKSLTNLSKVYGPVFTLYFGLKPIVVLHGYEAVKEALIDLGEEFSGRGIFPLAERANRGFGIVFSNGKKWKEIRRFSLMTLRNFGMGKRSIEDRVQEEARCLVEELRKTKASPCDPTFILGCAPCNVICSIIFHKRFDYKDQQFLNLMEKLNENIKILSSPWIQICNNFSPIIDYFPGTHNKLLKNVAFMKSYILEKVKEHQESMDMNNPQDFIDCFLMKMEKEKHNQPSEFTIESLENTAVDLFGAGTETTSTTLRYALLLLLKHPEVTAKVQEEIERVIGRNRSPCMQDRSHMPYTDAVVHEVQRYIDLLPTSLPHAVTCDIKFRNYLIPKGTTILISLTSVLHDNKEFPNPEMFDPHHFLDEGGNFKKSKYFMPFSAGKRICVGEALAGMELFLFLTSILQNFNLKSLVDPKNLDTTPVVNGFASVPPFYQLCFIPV
Cytochrome P450 2D6, sequence (P10635 whole entry): as the sequence (P10635 whole entry) above
Cytochrome P450 3A4, sequence (P08684 whole entry): as the sequence (P08684 whole entry) above
Cytochrome P450 2C9, sequence (P11712 whole entry): as the sequence (P11712 whole entry) above

With O=C(N[C@H](Cc1c[nH]c2ccccc12)C(=O)Nc1ccncc1)c1ccc(-c2ccc(OCc3ccc(F)cc3F)c(F)c2)cc1F the inhibition at 10 min, 1 µM (CYP2D6) was 21%, the half-life at 1 µM [1] was 34 min and the inhibition at 10 min, 1 µM (CYP3A4) was 38%. It also gave a half-life at 1 µM [2] of 25 min, an inhibition at 10 min, 1 µM (CYP2C9) of 84% and a half-life at 1 µM [3] of 30 min. The inhibition at 10 min, 1 µM (CYP1A2) was -9% and the EC50 (Trypanosoma cruzi) was 0.6 nM.
O=C(N[C@H](Cc1c[nH]c2ccccc12)C(=O)Nc1ccncc1)c1ccc(N2CCN(c3cccc(C(F)(F)F)c3)CC2)cc1F gave an inhibition at 10 min, 1 µM (CYP2D6) of 74%, a half-life at 1 µM [1] of 11 min and an inhibition at 10 min, 1 µM (CYP3A4) of 86%. For the same compound, the half-life at 1 µM [2] was 8 min, the inhibition at 10 min, 1 µM (CYP2C9) was 96% and the half-life at 1 µM [3] was 24 min. It also gave an inhibition at 10 min, 1 µM (CYP1A2) of 10% and an EC50 (Trypanosoma cruzi) of 0.47 nM.
For O=C(N[C@H](Cc1c[nH]c2ccccc12)C(=O)Nc1ccncc1)c1ccc(-c2ccc(OCc3ccc(F)cc3)c(C(F)(F)F)c2)cc1F, the inhibition at 10 min, 1 µM (CYP2D6) was -17%, the half-life at 1 µM [1] was 51 min and the inhibition at 10 min, 1 µM (CYP3A4) was 15%. For the same compound, the half-life at 1 µM [2] was 29 min, the inhibition at 10 min, 1 µM (CYP2C9) was 41% and the half-life at 1 µM [3] was 53 min. For the same compound, the inhibition at 10 min, 1 µM (CYP1A2) was -26% and the EC50 (Trypanosoma cruzi) was 9.2 nM.
O=C(N[C@H](Cc1c[nH]c2ccccc12)C(=O)Nc1ccncc1)c1ccc(-c2ccc(C(F)(F)F)c(F)c2)cc1F showed an inhibition at 10 min, 1 µM (CYP2D6) of 27%, a half-life at 1 µM [1] of 69 min and an inhibition at 10 min, 1 µM (CYP3A4) of 24%. It also gave a half-life at 1 µM [2] of 45 min, an inhibition at 10 min, 1 µM (CYP2C9) of 92% and a half-life at 1 µM [3] of 39 min. For the same compound, the inhibition at 10 min, 1 µM (CYP1A2) was -4% and the EC50 (Trypanosoma cruzi) was 2.9 nM.
With O=C(N[C@H](Cc1c[nH]c2ccccc12)C(=O)Nc1ccncc1)c1ccc(-c2cc(F)ccc2F)cc1F the “inhibition (INH)” value (Cytochrome P450 2D6) was 47%, the “inhibition (INH)” value (Cytochrome P450 3A4) was 74% and the t1/2 (Liver microsome [4]) was 17 min. The “inhibition (INH)” value (Cytochrome P450 2C9) was 92%, the t1/2 (Liver microsome [5]) was 17 min and the “inhibition (INH)” value (Cytochrome P450 1A2) was 3%. The EC50 (Trypanosoma cruzi) was 1.3 nM.
O=C(N[C@H](Cc1c[nH]c2ccccc12)C(=O)Nc1ccncc1)c1ccc(-c2ccc(F)c(F)c2)cc1F gave a t1/2 (Liver) of 39 min and a t1/2 (Liver microsome [4]) of 18 min.
In the case of O=C(N[C@H](Cc1c[nH]c2ccccc12)C(=O)Nc1ccncc1)c1ccc(-c2cccc(F)c2)cc1F, the t1/2 (Liver) is reported as 27 min, the t1/2 (Liver microsome [4]) is reported as 18 min and the half-life at 1 µM [3] is reported as 20 min.
